Source: PubChem BioAssay (The Scripps Research Institute Molecular Screening Center)
Most compounds without a hit are left out; they make up all but 2.3% or so of the library.
PLCb3 inh = inhibitors of human phospholipase C beta3 | 0.18% of 370,000 active | Purified PLC-beta3, fluorogenic substrate, fluorescence | inhibition, % at 12.2 µM | Q01970 | AID 720704;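 note: 0% = median of compound wells on plate and 100% = full blocker control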
PLCg1 inh = inhibitors of human phospholipase C gamma1; 0.84% of 370,000 active; inhibition, % at 12.2 µM; purified PLC-gamma1, fluorogenic substrate, fluorescence; AID 720700; P19174; in the data active = inhibition above about 9.5%
Tn6 DDE FP = DD(E)-Tn6 binding inhibition, primary FP screen; inhibition, % at 8.3 µM; AID 720509; Fibrin DD(E) TRITC-Tn6 fluorescence polarization displacement; P02675; 0.21% of 370,000 active;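 active = inhibition above a per-campaign cutoff: mean of compounds within control limits plus 3 SD, cut at about 15% in these data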;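 note: 0% = median of all compound wells on the plate and 100% = blocking peptide control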
Target sequence (P02675 whole entry, looked up): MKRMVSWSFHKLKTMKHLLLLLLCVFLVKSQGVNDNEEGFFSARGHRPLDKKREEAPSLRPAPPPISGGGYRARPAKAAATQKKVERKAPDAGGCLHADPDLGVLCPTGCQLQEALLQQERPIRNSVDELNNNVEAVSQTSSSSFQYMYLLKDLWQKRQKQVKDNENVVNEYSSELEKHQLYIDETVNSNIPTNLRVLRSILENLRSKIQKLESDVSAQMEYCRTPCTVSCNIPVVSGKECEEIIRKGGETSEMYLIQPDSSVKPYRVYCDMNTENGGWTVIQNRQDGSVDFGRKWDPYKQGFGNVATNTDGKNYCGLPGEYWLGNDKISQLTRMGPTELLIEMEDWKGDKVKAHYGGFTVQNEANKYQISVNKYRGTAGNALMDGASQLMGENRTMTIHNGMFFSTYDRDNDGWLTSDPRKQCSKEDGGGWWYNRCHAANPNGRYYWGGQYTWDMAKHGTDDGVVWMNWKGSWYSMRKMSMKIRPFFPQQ
ADAM17 inh = inhibitors of human ADAM17; 0.83% of 370,000 active; P78536; inhibition, % at 6.95 µM; recombinant ADAM17, EDANS/DABCYL FRET peptide cleavage;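 active = inhibition above the mean of compounds lying between control limits plus 3 SD, set per campaign, cut at about 8.5% in these data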;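 note: 0% = DMSO-only wells as the low control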
ADAM10 inh = inhibits human ADAM10; O14672; recombinant ADAM10, EDANS/DABCYL FRET peptide cleavage, 3 h; inhibition, % at 7 µM; 0.62% of 370,000 active; AID 720582;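 active = inhibition above a per-campaign cutoff equal to the mean of compounds falling between control-based bounds plus 3 SD, cut at about 20% in these data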;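 note: 0% = DMSO wells while the 100% control is not disclosed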
DDE Tn7 FP inh = disrupts Tn7 cyclic peptide binding to fibrin D-Dimer-E complex. P02675. FP displacement of FITC-Tn7 peptide from fibrin DD(E); 0% = median of compound wells per plate. inhibition, % at 8.3 µM. 0.13% of 370,000 active;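 active = inhibition above the mean of compounds falling within the control limits plus 3 SD of them, cut at about 14% in these data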;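 note: 0% = plate median of compound wells and 100% = 10 µM Aha-Tn7 peptide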
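Measure: % inhibition scaled between sample-field median and high-control FP; Test system: human fibrin DD(E); Quantity: 2 µM final DD(E) protein; Doses: one dose, 8.3 µM nominal; Schedule: compound with protein 10 min, then 3 h after probe, room temperature; Detection: fluorescence polarization; Medium: Tris buffer with calcium and detergent, pH 7.8.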
PLCgamma1 ctr = PLC-gamma1 inhibition, counter-screen for PLC-beta3 hits; shares compounds with PLCg1 inh; purified PLC-gamma1, fluorogenic substrate, fluorescence; inhibition, % at 12.3 µM; 3.1% of 3,300 active; AID 743258; in the data active = inhibition above about 9.5%
PLCbeta3 conf = confirmation of human PLC-beta3 inhibitors; shares compounds with PLCg1 inh; purified PLC-beta3, fluorogenic substrate fluorescence; inhibition, % at 12.3 µM; 1% of 3,300 active
The depositor's hits bear a star. Cut-off read from the data, not from the text of the source, unless noted: active = inhibition above about 11%; inactive = the rest.

What do the screens show for `Cc1ccnc(NC(=O)c2ccc(Cl)c(NC(=O)C(C)Oc3ccccc3)c2)c1` (centres undefined)?
PLCb3 inh: 5.2; PLCg1 inh: 9.9*; Tn6 DDE FP: 0.8; ADAM17 inh: 3.9; ADAM10 inh: 4.3; DDE Tn7 FP inh: -7.7; PLCgamma1 ctr: -5.5; PLCbeta3 conf: -3.6

What do the screens show for `COc1ccc(C(=O)Nc2ccc3c(c2)nc(CN2CCN(C(C)=O)CC2)n3C)cc1`?
PLCb3 inh: 11.4*; PLCg1 inh: 8.1; Tn6 DDE FP: 4.1; ADAM17 inh: 2.3; ADAM10 inh: 4.2; DDE Tn7 FP inh: 0.2; PLCgamma1 ctr: 0.5; PLCbeta3 conf: -0.9

How did CCCC1CCC2(CC1)CCC2OC(=S)Nc1ccccc1Br (centres undefined) do in these assays?
PLCb3 inh: 2.0; PLCg1 inh: 2.7; Tn6 DDE FP: -5.3; ADAM17 inh: -2.5; ADAM10 inh: 2.6; DDE Tn7 FP inh: 1.8

Results for O=C(CCS(=O)(=O)c1ccccc1F)Nc1ccc(N2CCN(Cc3ccccc3)CC2)cc1 ?
PLCb3 inh: 4.0; PLCg1 inh: 10.5*; Tn6 DDE FP: -9.0; ADAM17 inh: 6.2; ADAM10 inh: 14.6; DDE Tn7 FP inh: -8.4; PLCgamma1 ctr: 3.1; PLCbeta3 conf: 6.2

What do the screens show for `CC(C)Oc1ccc(-c2csc(N3CCC(C(N)=O)CC3)n2)cc1`?
PLCb3 inh: -4.5; PLCg1 inh: 3.1; Tn6 DDE FP: -5.6; ADAM17 inh: -4.0; ADAM10 inh: -1.3; DDE Tn7 FP inh: 5.3

How did CSc1cc(SC)ncn1 do in these assays?
PLCb3 inh: 11.8*; PLCg1 inh: 4.6; Tn6 DDE FP: -5.2; ADAM17 inh: 0.8; ADAM10 inh: -18.0; DDE Tn7 FP inh: 0.0; PLCgamma1 ctr: -6.0; PLCbeta3 conf: -1.2

What do the screens show for `CC(=O)c1cccc(NC(=O)c2ccc(-n3cncn3)c3ccoc23)c1`?
PLCb3 inh: 1.8; PLCg1 inh: 9.3; Tn6 DDE FP: 5.7; ADAM17 inh: 4.0; ADAM10 inh: 0.6; DDE Tn7 FP inh: 0.2

What do the screens show for `CCOC(=O)[C@H]1[C@H]2COc3ccccc3[C@@H]2N2C(=O)c3cc(Br)ccc3NC(=O)[C@@]12C`?
PLCb3 inh: 5.0; PLCg1 inh: 4.5; Tn6 DDE FP: 2.6; ADAM17 inh: 5.3; ADAM10 inh: 13.8; DDE Tn7 FP inh: 2.6

Results for Cc1cccc(NC(=O)CCc2ccccc2)c1C ?
PLCb3 inh: 3.5; PLCg1 inh: 11.7*; Tn6 DDE FP: 2.1; ADAM17 inh: 2.8; ADAM10 inh: 4.3; DDE Tn7 FP inh: 0.1; PLCgamma1 ctr: -10.2; PLCbeta3 conf: 0.0

Results for N#CCOc1nc(N2CCOCC2)nc(N2CCOCC2)n1 ?
PLCb3 inh: -1.9; PLCg1 inh: 10.0*; Tn6 DDE FP: 9.9; ADAM17 inh: -0.1; ADAM10 inh: 0.8; DDE Tn7 FP inh: -2.8; PLCgamma1 ctr: -0.2; PLCbeta3 conf: -3.7

How did Cc1ccc(C2CCC3(CCC(=O)N3CCOC(=O)Nc3ccc(F)cc3)CC2)cc1 (centres undefined) do in these assays?
PLCb3 inh: -2.0; PLCg1 inh: 1.4; Tn6 DDE FP: -6.3; ADAM17 inh: -2.3; ADAM10 inh: 2.3; DDE Tn7 FP inh: 6.5

Results for Cc1nccn1CCOc1ccccc1Cl ?
PLCb3 inh: 0.6; PLCg1 inh: 10.4*; Tn6 DDE FP: -7.2; ADAM17 inh: 5.6; ADAM10 inh: 8.8; DDE Tn7 FP inh: -5.8; PLCgamma1 ctr: -5.7; PLCbeta3 conf: -1.1

How did Fc1ccc(C(c2nnnn2C2CCCC2)N(Cc2ccco2)CC2CCCO2)cc1 (centres undefined) do in these assays?
PLCb3 inh: 11.5*; PLCg1 inh: 11.0*; Tn6 DDE FP: 0.7; ADAM17 inh: 7.1; ADAM10 inh: 13.2; DDE Tn7 FP inh: -7.1; PLCgamma1 ctr: -6.9; PLCbeta3 conf: -0.3
